Data: ChEMBL document CHEMBL4765486, “Novel Nonsecosteroidal Vitamin D Receptor Modulator Combined with Gemcitabine Enhances Pancreatic Cancer Therapy through Remodeling of the Tumor Microenvironment” (J Med Chem, 2021)
pIC50: −log10 of the molar value. Activity calls are given as the source filed them. Unless noted, the calls are words filed in the database; no cut-off is given here.

Columns and labels:
[1] = system: LTC-14; experiment: Inhibition of rat LTC-14 cells activation assessed as inhibition of PDGFB mRNA expression at 0.5 uM treated under conditioned media of DSL-6A/C1 cells for 24 hrs by q-PCR analysis; format: functional, cell-based
Procedure, shortened: (§1)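 LTC-14 PSCs were exposed for 24 h to conditioned medium from rat DSL-6A/C1 cancer cells containing compound at 0.5 μM. Pdgfa, Pdgfb, Fgf2, Hgf and Periodin mRNA were quantified by RT-qPCR. Three repeats, mean ± SD versus CM alone.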

[2] = system: Mus musculus; experiment: Inhibition of GFP-tagged rat LTC-14 cells activation in BALB/c nude mouse xenografted along with luciferase-tagged DSL-6A/C1-Luc cells assessed as reduction in alpha-smooth muscle actin expression in tumor at 500 ug/kg, ip administered once every 3 days for 12 days coadministered with gemcitabine at 100 mg/kg by DAPI staining based laser confocal scanning microscopy; format: functional, organism-based; settings: dose 500.0 µg/kg, time 12.0 day
Procedure, shortened: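 Tumours were taken from orthotopic co-inoculated nude mice given gemcitabine 100 mg/kg plus compound (500 μg/kg) or calcipotriol (60 μg/kg) ip for 12 days. Sections were fixed in 4% PFA, permeabilised with 0.5% Triton X-100 and blocked in 5% BSA. They were incubated with anti-α-SMA overnight at 4 °C, then an Alexa Fluor 594 secondary for 1 h at 37 °C, DAPI-counterstained and imaged by confocal microscopy.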

[3] = Toxicity in orthotropic xenograft BALB/c nude mouse model of pancreatic cancer co-inoculated with rat DSL-6A/C1-Luc cells and LTC-14-GFP cells assessed as hypercalcemia at 500 ug/kg, ip administered once every 3 days for 12 days coadministered with gemcitabine at 100 mg/kg and measured after 3 days post last dose; format: organism-based; settings: in vivo, 0.5 mg/kg, 288 h, dose 500 µg/kg, time 12 day
Procedure, shortened: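 Orthotopic DSL-6A/C1-luci/LTC-14-GFP nude mice received gemcitabine 100 mg/kg plus compound 500 μg/kg ip for 12 days. They were sacrificed 3 days after the final dose, and serum was collected for biochemical analysis to assess hypercalcemia.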

[4] = target: T1, Vitamin D3 receptor (Homo sapiens, UniProt P11473); experiment: Binding affinity to VDR (unknown origin) by fluorescence polarization assay
T1 sequence (P11473 whole entry): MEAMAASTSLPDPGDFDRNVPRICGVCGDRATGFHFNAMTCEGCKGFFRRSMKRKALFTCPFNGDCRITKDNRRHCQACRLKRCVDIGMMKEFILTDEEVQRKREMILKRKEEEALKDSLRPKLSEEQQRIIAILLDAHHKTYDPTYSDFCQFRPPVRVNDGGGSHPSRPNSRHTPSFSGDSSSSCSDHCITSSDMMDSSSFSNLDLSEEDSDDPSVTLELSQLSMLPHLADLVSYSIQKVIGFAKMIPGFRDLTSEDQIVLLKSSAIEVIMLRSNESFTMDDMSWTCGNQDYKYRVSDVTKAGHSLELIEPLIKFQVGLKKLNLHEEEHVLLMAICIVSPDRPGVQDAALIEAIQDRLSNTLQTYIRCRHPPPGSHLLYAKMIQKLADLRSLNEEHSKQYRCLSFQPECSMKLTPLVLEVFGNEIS
Procedure, shortened: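 Competitive VDR binding was measured by PolarScreen fluorescence polarization, in triplicate.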

[5] = system: LTC-14; experiment: Inhibition of rat LTC-14 cells activation assessed as reduction in ECM deposition resulting in doxorubicin accumulation in PSC spheres pretreated with compounds followed by doxorubicin addition by laser confocal microscopy analysis; format: functional, cell-based
Procedure, shortened: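 LTC-14 cells were grown in 3D culture to form PSC spheres and treated with compounds. Fluorescent doxorubicin was then added, and its penetration into the spheres was imaged by laser confocal microscopy. Three repeats, versus untreated control.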

[6] = system: LTC-14; experiment: Inhibition of rat LTC-14 cells activation assessed decrease in TGF-beta1 induced collagen 1 protein expression at 0.5 uM incubated for 24 hrs by Western blot analysis; format: functional, cell-based
Procedure, shortened: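 LTC-14 cells were treated for 24 h with compound (0.5 μM) plus TGF-β1 (0.5 ng/mL in the text, 5 ng/mL in the methods). Lysates were run on 10% SDS-PAGE, transferred to PVDF and probed with rabbit anti-collagen I, with β-actin as reference. Bands were quantified by densitometry versus TGF-β1 alone.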

[7] = target: T2, Vitamin D3 receptor (Homo sapiens) (UniProt P11473); experiment: Agonist activity at VDR (unknown origin) expressed in HEK293 cells co-transfected with pGL4.27-SPP3-Luc and CMV-hRXRalpha and pCMX-Renilla plasmids after 24 hrs by dual luciferase reporter gene assay; format: cell-based; settings: filed as agonist, dose 0.0001-1 µM
T2 sequence (whole entry): T1 sequence (P11473 whole entry)
Procedure, shortened: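 HEK293 cells in 48-well plates were transfected per well with 40 ng TK-Spp×3-LUC reporter, 20 ng pCMX-Renilla, 30 ng pENTER-CMV-hRXRα and 100 ng pCMX-VDR using Lipofectamine 2000. Compounds were added 8 h post-transfection, and dual-luciferase activity was read 24 h later. Firefly signal was normalised to Renilla. The experiment was run three times.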

[8] = system: DSL-6A/C1; experiment: Potentiation of gemcitabine-induced antitumor activity against luciferase-tagged rat DSL-6A/C1 cells and GFP-tagged LTC-14 cells co-inoculated in orthotropic xenograft BALB/c nude mouse model of pancreatic cancer assessed as inhibition of collagen deposition at 500 ug/kg, ip administered once every 3 days for 12 days coadministered with gemcitabine at 100 mg/kg and measured after 3 days post last dose by Masson staining based assay; format: functional, organism-based; settings: dose 500.0 µg/kg, time 12.0 day
Procedure, shortened: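 In the same orthotopic co-inoculation model, mice received gemcitabine 100 mg/kg ip every 3 days plus compound 500 μg/kg ip for 12 days. Animals were sacrificed 3 days after the last dose. Pancreatic tumour sections were stained with H&E for tissue structure and with Masson's trichrome for collagen deposition, imaged at ×100.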

[9] = Cytotoxicity against rat DSL-6A/C1 cells assessed as reduction in cell proliferation at 0.5 uM incubated for 24 hrs by MTT assay; format: cell-based; settings: dsl-6a/c1, 24 h
[10] = system: DSL-6A/C1; experiment: Antiproliferative activity against rat DSL-6A/C1 cells assessed as reduction in cell viability at 0.5 uM treated with conditioned media of LTC-14 cells for 24 hrs by MTT assay; format: functional, cell-based
Procedure, shortened: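 Rat pancreatic cancer DSL-6A/C1 cells were cultured in supernatant from LTC-14 PSCs (PSC-CM) with compound added at 0.5 μM for 24 h. Viability was then read by MTT: 4 h incubation with MTT (5 mg/mL stock), absorbance at 570 nm. Run in triplicate, compared with PSC-CM alone.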

[11] = system: LTC-14; experiment: Inhibition of rat LTC-14 cells interaction with DSL-6A/C1 cells in conditioned media assessed as inhibition of POSTN protein expression at 0.5 uM measured after 24 hrs by Western blot analysis; format: functional, cell-based
Procedure, shortened: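 LTC-14 cells were treated for 24 h with DSL-6A/C1 conditioned medium plus compound (0.5 μM). Proteins were separated on 10% SDS-PAGE, transferred to PVDF and probed with rabbit anti-PDGF-A or anti-POSTN, with β-actin as loading reference.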

[12] = system: LTC-14; experiment: Inhibition of rat LTC-14 cells activation assessed as inhibition of Hgf mRNA expression at 0.5 uM treated under conditioned media of DSL-6A/C1 cells for 24 hrs by q-PCR analysis; format: functional, cell-based; procedure, shortened: as §1
[13] = system: LTC-14; experiment: Inhibition of rat LTC-14 cells activation assessed as inhibition of Fgf mRNA expression at 0.5 uM treated under conditioned media of DSL-6A/C1 cells for 24 hrs by q-PCR analysis; format: functional, cell-based; procedure, shortened: as §1

For `CCn1cc(C(CC)(CC)c2ccc(OCC(C)O)c(C)c2)cc1C(=O)NCCN1CCN(C)CC1` (stereo not drawn), the inhibition [1] was “Active”, the inhibition [2] was “Active” and the Activity [3] was “Non-Toxic”. The pIC50 [4] was 7.24, the inhibition [5] was “Active” and the inhibition [6] was “Active”. The Activity [7] was “Dose-dependent effect”, the Activity [8] was “Active” and the Activity [9] was “Non-Toxic”. For the same molecule, the Activity [10] was “inactive”, the inhibition [11] was “Active” and the inhibition [12] was “Active”. For the same molecule, the inhibition [13] was “Active”.
